Results published in ChEMBL document CHEMBL4706770, “SD-91 as A Potent and Selective STAT3 Degrader Capable of Achieving Complete and Long-Lasting Tumor Regression” (ACS Med Chem Lett, 2021).
pKd: −log10 of the molar value. The source made the active and inactive calls. No cut-off for these calls is given here.

Key:
[1] = biological target: Protein cereblon/Signal transducer and activator of transcription 2 (Homo sapiens) (UniProt Q96SW2+P52630); assay: Protac activity at CRBN/STAT2 in human MOLM16 cells assessed as STAT2 degradation at 0.25 to 100 uM incubated for 4 hrs by Western blot analysis; format: cell-based; settings: dose 0.25-100 µM
In short: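 Cells treated 4 h with compounds across 25 nM to 100 μM; STAT proteins detected by Western blot with GAPDH as loading control; STAT3 DC50 estimated by densitometry of STAT3 relative to GAPDH. Applies to MOLM-16 for all STATs, and to SU-DHL-1 and SUP-M2 for STAT3.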

[2] = biological target: Protein cereblon/Signal transducer and activator of transcription 1-alpha/beta (Homo sapiens) (UniProt P42224+Q96SW2); assay: Protac activity at CRBN/STAT1 in human SUP-M2 cells […] at 0.25 to 100 uM incubated for 4 hrs by Western blot analysis; format: cell-based; settings: SUPM2, dose lower 0.25 µM
[3] = Drug uptake in SCID mouse xenografted with human MOLM16 cells assessed as (2-(((5S,8S,10aR)-8-(((S)-5-amino-1-(benzhydrylamino)-1,5-dioxopentan-2-yl)carbamoyl)-3-(8-(2-(2,6-dioxopiperidin-3-yl)-1-oxoisoindolin-4-yl)oct-7-yno yl)-6-oxodecahydropyrrolo[1,2-a][1,5]diazocin-5-yl)carbamoyl)-1H-indole-5-carbonyl)phosphonic acid level in plasma at 50 mg/kg, iv measured after 24 hrs by LC-MS/MS; format: ADME, organism-based; settings: in vivo
In short: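 SCID mice bearing MOLM-16 xenografts given a single iv dose of 50 mg/kg. Concentrations of parent and hydrolysis product measured in plasma (ng/mL) and tumor tissue (ng/g) at 1, 6 and 24 h.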

[4] = Drug metabolism in complete cell culture medium assessed as (2-(((5S,8S,10aR)-8-(((S)-5-amino-1-(benzhydrylamino)-1,5-dioxopentan-2-yl)carbamoyl)-3-(8-(2-(2,6-dioxopiperidin-3-yl)-1-oxoisoindolin-4-yl)oct-7-ynoyl)-6-oxodecahydropyrrolo[1,2-a][1,5]diazocin-5-yl)carbamoyl)-1H-indole-5-carbonyl)phosphonic acid after 2 hrs
In short: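 Parent compound incubated in the cell culture medium used for the cellular assays, with or without cells, at 37 °C. Percentages of the hydrolysis product and the glutarimide ring-opened product measured at time points up to 96 h.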

[5] = biological target: Signal transducer and activator of transcription 2 (Homo sapiens, UniProt P52630); assay: Binding affinity to human recombinant STAT2 assessed as dissociation constant incubated for 15 mins by biolayer interferometry
In short: (§1)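 Biolayer interferometry with recombinant human STAT1, STAT2, STAT3, STAT4, STAT5A, STAT5B or STAT6 proteins containing their SH2 domain. Compound run in 2× serial dilutions from 200 nM. Kd taken from steady-state fitting of equilibrium responses against concentration using a 1:1 binding model.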

[6] = biological target: T1, Signal transducer and activator of transcription 5A (Homo sapiens, UniProt P42229); assay: Binding affinity to human recombinant STAT5A assessed as dissociation constant incubated for 15 mins by biolayer interferometry; in short: as §1
T1 sequence (P42229 whole entry): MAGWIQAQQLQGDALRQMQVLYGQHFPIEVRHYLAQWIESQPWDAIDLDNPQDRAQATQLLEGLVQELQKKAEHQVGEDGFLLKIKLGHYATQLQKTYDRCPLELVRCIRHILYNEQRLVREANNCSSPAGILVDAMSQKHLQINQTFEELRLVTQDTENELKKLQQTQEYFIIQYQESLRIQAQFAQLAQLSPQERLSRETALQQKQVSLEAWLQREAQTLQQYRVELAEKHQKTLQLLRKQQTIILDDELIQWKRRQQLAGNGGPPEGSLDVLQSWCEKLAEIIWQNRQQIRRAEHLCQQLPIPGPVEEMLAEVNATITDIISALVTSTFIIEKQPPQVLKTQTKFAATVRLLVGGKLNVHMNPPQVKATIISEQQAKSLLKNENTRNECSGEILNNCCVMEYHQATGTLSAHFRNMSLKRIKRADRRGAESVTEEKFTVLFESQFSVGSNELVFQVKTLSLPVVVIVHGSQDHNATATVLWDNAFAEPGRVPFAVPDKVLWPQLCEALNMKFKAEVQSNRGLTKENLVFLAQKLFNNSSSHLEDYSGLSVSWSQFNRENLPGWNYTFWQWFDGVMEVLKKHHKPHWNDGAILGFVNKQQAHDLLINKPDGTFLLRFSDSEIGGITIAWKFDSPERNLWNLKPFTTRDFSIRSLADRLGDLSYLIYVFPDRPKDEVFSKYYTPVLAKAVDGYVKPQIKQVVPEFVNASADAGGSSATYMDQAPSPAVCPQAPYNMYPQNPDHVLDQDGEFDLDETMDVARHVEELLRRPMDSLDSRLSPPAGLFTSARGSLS

[7] = Toxicity in SCID mouse xenografted with human MOLM16 cells assessed as body weight loss at 25 to 50 mg/kg, iv for 65 days; format: organism-based; settings: in vivo, 1560 h, dose 25-50 mg/kg, time 65 day
In short: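 SCID mice bearing MOLM-16 xenografts dosed intravenously at 25 or 50 mg/kg on a weekly schedule; vehicle 10% PEG400/90% PBS; body weight and tumor volume measured every 2 days; signs of toxicity monitored during and after treatment.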

[8] = Stability of the compound in PEG400/phosphate buffer saline measured upto 100 hrs by LC/MS/MS analysis; format: physicochemical
In short: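 Compound incubated at room temperature in dosing vehicle (10% PEG400/90% phosphate buffered saline); percentages of parent and conversion products determined at time points up to 96 h.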

Protein cereblon/Signal transducer and activator of transcription 2 (Homo sapiens), sequence (P52630 whole entry, looked up): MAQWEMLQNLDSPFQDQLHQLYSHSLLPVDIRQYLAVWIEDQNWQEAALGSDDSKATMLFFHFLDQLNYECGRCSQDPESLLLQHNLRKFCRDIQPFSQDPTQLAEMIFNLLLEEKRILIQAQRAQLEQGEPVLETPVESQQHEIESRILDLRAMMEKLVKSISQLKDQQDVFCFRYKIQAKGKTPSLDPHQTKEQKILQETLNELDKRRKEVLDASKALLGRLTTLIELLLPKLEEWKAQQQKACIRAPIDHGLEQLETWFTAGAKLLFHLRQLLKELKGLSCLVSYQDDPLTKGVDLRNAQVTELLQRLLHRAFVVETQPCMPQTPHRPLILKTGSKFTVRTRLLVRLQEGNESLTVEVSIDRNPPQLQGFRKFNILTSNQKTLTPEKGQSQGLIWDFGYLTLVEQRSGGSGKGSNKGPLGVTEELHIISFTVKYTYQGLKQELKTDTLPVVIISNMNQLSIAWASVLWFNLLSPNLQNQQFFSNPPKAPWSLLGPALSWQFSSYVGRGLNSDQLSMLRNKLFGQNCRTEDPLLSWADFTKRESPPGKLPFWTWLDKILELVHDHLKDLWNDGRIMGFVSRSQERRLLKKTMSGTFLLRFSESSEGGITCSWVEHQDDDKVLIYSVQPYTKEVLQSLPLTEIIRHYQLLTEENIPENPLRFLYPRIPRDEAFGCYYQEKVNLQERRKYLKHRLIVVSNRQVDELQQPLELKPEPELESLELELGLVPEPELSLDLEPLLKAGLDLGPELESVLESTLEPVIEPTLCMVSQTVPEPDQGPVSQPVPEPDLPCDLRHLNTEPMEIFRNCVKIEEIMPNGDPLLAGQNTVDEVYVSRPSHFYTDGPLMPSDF
Protein cereblon/Signal transducer and activator of transcription 2 (Homo sapiens), sequence (Q96SW2 whole entry, looked up): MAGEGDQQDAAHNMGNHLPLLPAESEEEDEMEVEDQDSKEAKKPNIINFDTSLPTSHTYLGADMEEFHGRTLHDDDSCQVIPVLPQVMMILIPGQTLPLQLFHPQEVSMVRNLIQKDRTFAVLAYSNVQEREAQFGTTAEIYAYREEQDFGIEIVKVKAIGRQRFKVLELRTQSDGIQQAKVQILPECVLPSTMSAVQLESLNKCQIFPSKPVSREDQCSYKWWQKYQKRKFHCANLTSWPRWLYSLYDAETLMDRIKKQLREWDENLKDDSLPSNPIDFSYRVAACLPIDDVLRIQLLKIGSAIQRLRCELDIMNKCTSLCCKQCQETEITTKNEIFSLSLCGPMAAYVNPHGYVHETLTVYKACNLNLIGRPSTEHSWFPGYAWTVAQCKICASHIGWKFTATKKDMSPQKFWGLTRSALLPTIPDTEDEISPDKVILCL
Signal transducer and activator of transcription 2, sequence (P52630 whole entry, the tested form may be a part): as the sequence (P52630 whole entry, looked up) above

Structure (SMILES)	Activity [1]	Activity [2]	Drug uptake [3] [ng/mL]	Drug metabolism [4] [%]	pKd [5]	pKd [6]	Activity [7]	Stabilty [8]
NC(=O)CC[C@H](NC(=O)[C@@H]1CC[C@@H]2CCN(C(=O)CCCCCC#Cc3cccc4c3CN(C3CCC(=O)NC3=O)C4=O)C[C@H](NC(=O)c3cc4cc(C(F)(F)P(=O)(O)O)ccc4[nH]3)C(=O)N21)C(=O)NC(c1ccccc1)c1ccccc1 (stereo partly drawn)	inactive	inactive	305	50	–	–	–	–
NC(=O)CC[C@H](NC(=O)[C@@H]1CC[C@@H]2CCN(C(=O)CCCCCC#Cc3cccc4c3CN(C3CCC(=O)NC3=O)C4=O)C[C@H](NC(=O)c3cc4cc(C(=O)P(=O)(O)O)ccc4[nH]3)C(=O)N21)C(=O)NC(c1ccccc1)c1ccccc1 (stereo partly drawn)	–	–	–	–	< 8.00	< 8.00	Non-Toxic	Stable
